Compound activity: PubChem, The Scripps Research Institute Molecular Screening Center
Compounds with a hit are over-represented: about 1.8% of the library has one in this group of screens.
M5 antag – antagonists of human muscarinic M5 receptor (CHRM5). inhibition, % at 3 µM. actives 0.59% (n = 360,000). P08912. CHO-hM5 cells, Fluo-8 calcium fluorescence, ACh EC80;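 active means inhibition above a per-plate cutoff, the mean of that plate's test compounds plus 3 SD, cut at about 27% in these data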;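 further: 0% = acetylcholine EC80 with DMSO and 100% = DMSO without agonist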
M5 PAM – CHRM5 positive allosteric modulation | P08912 | CHO-K1 hM5, Fluo-8 calcium, ACh EC20 PAM; 0% = ACh EC20, 100% = ACh EC100 | activation, % at 3 µM | actives 0.3% (n = 360,000) | AID 624038;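 active means activation above the run cutoff, the mean activation of all test compounds plus 3 SD, cut at about 18% in these data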
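System – CHO-K1 hM5 cells · Compound – 3 µM, single dose · Incubation – compound preincubation 140 s before EC20 acetylcholine addition · Technique – Fluo-8 calcium fluorescence · Measure – Max/basal fluorescence ratio as % of EC20–EC100 ACh window · Benchmarks – low control EC20 acetylcholine (0%), high control EC100 acetylcholine (100%) · Replication – singlicate, one well per test compound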
CHRM4 agonist – agonists of human muscarinic M4 receptor (CHRM4); P08173; CHO-K1 hM4/Gqi5, Fluo-8 calcium fluorescence; vehicle 0%, full acetylcholine response 100%; activation, % at 3 µM; actives 0.14% (n = 360,000); AID 624127;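 active means activation above the run mean over all test wells plus 3 SD, cut at about 32% in these data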;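 further: peak over basal fluorescence ratio per well then scaled between controls; 0% = DMSO wells and 100% = acetylcholine at EC100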
Target sequence (P08173 whole entry, looked up): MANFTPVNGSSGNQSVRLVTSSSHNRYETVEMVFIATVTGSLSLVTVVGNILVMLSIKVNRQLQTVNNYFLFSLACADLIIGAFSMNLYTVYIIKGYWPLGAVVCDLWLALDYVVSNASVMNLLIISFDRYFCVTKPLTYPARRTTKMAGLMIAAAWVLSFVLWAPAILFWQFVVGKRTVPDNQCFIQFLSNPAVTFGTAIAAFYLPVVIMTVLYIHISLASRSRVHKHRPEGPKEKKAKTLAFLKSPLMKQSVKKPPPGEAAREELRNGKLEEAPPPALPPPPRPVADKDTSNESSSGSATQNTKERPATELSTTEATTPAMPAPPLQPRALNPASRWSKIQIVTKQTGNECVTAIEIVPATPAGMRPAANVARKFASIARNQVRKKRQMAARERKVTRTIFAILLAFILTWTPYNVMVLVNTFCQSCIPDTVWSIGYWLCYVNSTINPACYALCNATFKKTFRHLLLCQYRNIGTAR
M4 PAM – potentiates acetylcholine response at human M4 receptor; AID 624126; P08173; CHO-K1 hM4/Gqi5, Fluo-8 calcium fluorescence, ACh EC20; 0% = ACh EC20, 100% = maximal ACh; activation, % at 3 µM; actives 0.4% (n = 360,000);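 active means activation above its plate's cutoff, the mean activation of sample wells plus 3 SD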
CHRM5 agonist – agonists of human muscarinic M5 receptor (CHRM5); P08912; CHO-K1 hM5 cells, Fluo-8 calcium fluorescence; 0% DMSO wells, 100% maximal acetylcholine response; activation, % at 3 µM; actives 0.19% (n = 360,000); AID 624037;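 active means activation above the run's mean over test compounds plus 3 SD, cut at about 23% in these data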;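 further: signal is peak over basal fluorescence ratio across the kinetic read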
CHRM4 antagonist – antagonists of human muscarinic M4 receptor (CHRM4). inhibition, % at 3 µM. P08173. AID 624125. actives 0.73% (n = 360,000). CHO-hM4 cells, ACh EC80, Fluo-8 calcium fluorescence;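 active means inhibition above its plate's cutoff, the mean inhibition of sample wells plus 3 SD, cut at about 27% in these data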;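 further: 0% = acetylcholine EC80 with DMSO and 100% = DMSO without agonist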
* = called active by the depositor.

SMILES	M5 antag	M5 PAM	CHRM4 agonist	M4 PAM	CHRM5 agonist	CHRM4 antagonist
O=C(COC(=O)C1=COCCO1)NC1CCCCC1	-1	7	0	4	2	-3
COCCN1Cc2cccc(C(=O)Nc3ccc(S(=O)(=O)N4CCCCC4)cc3)c2C1=O	-1	25*	1	5	1	-16
Cc1ccc2cccc(CC(=O)NN)c2c1	-9	-8	3	2	-1	-12
O=C(Nc1cccc(S(=O)(=O)N2CCCCC2)c1)c1ccccc1NS(=O)(=O)c1ccc(F)cc1	41*	-11	11	3	5	-1
O=C1CCC(=O)N1c1ccc(NC2CCN(Cc3ccccc3)CC2)c([N+](=O)[O-])c1	5	-1	0	-24	-19	8
Cc1ccc(NC(=S)NC(=O)C2CCCCC2)c(Br)c1	8	-8	0	-7	-4	-12
Cc1ccc(S(=O)(=O)n2nnc3ccccc32)c(C)c1C	-3	6	2	24*	-1	-2
C[C@H](CO)N1C[C@H](C)[C@@H](CN(C)S(=O)(=O)c2ccc(-c3ccccc3)cc2)OCc2cn(nn2)CCCC1=O	-1	2	-1	5	-2	-3
Cn1cc(CNC(=O)C2CCC(=O)N(Cc3ccccc3F)C2)cn1 (stereo not given)	-9	8	0	20*	-4	-11
COc1cccc(NC(=O)CSCC(=O)Nc2ccccc2)c1	-7	-3	1	-4	2	-3
COc1cc2ccc(C(=O)O)cc2cc1OC	-1	-2	1	0	-1	-20
C=CCN(C)CC/C=C1\c2ccccc2CSc2ccccc21	62*	-43	3	-17	-14	52*
CCOC(=O)C1(CCOc2ccccc2)CCN(Cc2ccc(O)cc2)CC1	28*	-34	9	-14	-20	-5
CCCCCCOc1ccc(/C(C)=N/NC2=NCCN2)cc1[N+](=O)[O-]	-6	6	5	17	-2	5
Cc1ccc(C(C)n2cc(C(=O)NCc3cccnc3)nn2)cc1 (stereo not given)	-6	18*	3	11	5	-6
Cc1ccccc1NC(=S)NN1CCN(C)CC1	-2	2	1	30*	-10	3
CCOc1ccccc1N(CC(=O)NCCSc1ccccn1)S(=O)(=O)c1ccccc1	26	10	32*	13	1	11
O=C(COC(=O)C1CC1)NCc1ccc(Cl)cc1Cl	-3	9	-1	2	-1	-1
CCOc1ccc(C2NCCc3cc(OC)c(OC)cc32)cc1OC (stereo not given)	-2	8	1	14*	-2	-11
CSCCC(NC(=O)c1ccccc1Cl)C(=O)OCC(=O)N1CCCC1=O (stereo not given)	6	-6	2	14	0	-16
COC(=O)C1=CN(Cc2cccs2)C=C(C(=O)OC)C1c1ccc(OC)cc1OC	27*	-15	-1	1	-4	-3
CC(C)C[C@H]1CN(CCCC[C@H]2CNC(=O)C(=O)N2CCc2ccccc2)C(=O)C(=O)N1CC1CCCCC1	8	-2	-1	0	-2	3
COc1cccc2c1C(=O)c1c(O)c3c(c(O)c1C2=O)CC(O)(C(C)=O)CC3OC1CC(N(C)C)C(O)C(C)O1 (stereo not given)	7	-1	7	-2	19	14
O=c1[nH]c(C2CCN(S(=O)(=O)c3ccc4c(c3)OCCO4)CC2)nc2c1nnn2Cc1ccc(F)cc1	14	-1	0	-19	-1	48*
COCc1c(C(=O)OCC(=O)N2c3ccccc3NC(=O)C2(C)C)oc2ccccc12	13	-12	15	-10	4	27*
SMILES	M5 antag	M5 PAM	CHRM4 agonist	M4 PAM	CHRM5 agonist	CHRM4 antagonist
CCC1CCCCN1C(=O)c1cc(COc2ccc3ncccc3c2)on1 (stereo not given)	41*	-29	22	-12	7	5
O=C1Nc2ccccc2-n2nnnc2C1N1CCN(c2ccc(C(F)(F)F)cc2[N+](=O)[O-])CC1 (stereo not given)	8	2	27	0	24*	2
N#C/C(=C\c1coc2ccc(O)cc2c1=O)C(=O)Nc1nc2ccccc2s1	48*	-28	67*	-38	105*	39*
Cc1cc(Nc2ccccc2)nc(NCc2ccccc2)n1	30*	-14	13	-11	5	22
O=C(CSc1nnnn1-c1ccccc1)NCc1cccs1	-17	20*	1	6	3	-7
COc1ccccc1CNC(=O)CN(C)CC(=O)Nc1ccccc1Br	17	-1	9	-4	0	-6
CCN(CC)c1ccc2cc(C(C)=O)c(=O)oc2c1	5	-1	4	-4	0	5
Cc1ccccc1OCCNCC(C)O (stereo not given)	11	28*	2	12	7	-12
CC(C)C[C@@H](COCc1cccc(C(F)(F)F)c1)N1CCN(C(=O)c2ccc(C(F)(F)F)cc2)CCC1=O	-1	-5	4	-5	0	-5
Cc1ccc2c(c1)[C@H]1[C@H](CO2)[C@H](c2ccccc2)[C@]2(C)C(=O)Nc3ccccc3C(=O)N12	21	-34	1	-14	-7	60*
CC(C)=CCC[C@H](C)CC1Cc2[nH]c(=S)[nH]c(=O)c2C(c2ccc(Cl)cc2)O1 (stereo not given in full)	-10	-8	0	13	1	-20
Cc1ccc(N2C(=O)c3ccccc3NC2c2ccccc2O)cc1 (stereo not given)	17	-8	1	-17	-8	45*
CN(c1ccccc1)S(=O)(=O)c1cccc(C(=O)NC2CCCCC2)c1	-2	1	5	3	-2	-4
O=C(CCCCCn1c(=S)[nH]c2cc3c(cc2c1=O)OCO3)N1CCN(Cc2ccccc2)CC1	5	-2	5	-6	-3	2
CCCCNC(=O)C1c2ccccc2OCC(=O)N1Cc1ccc2c(c1)OCO2 (stereo not given)	-1	0	1	1	0	-3
Cn1c(-c2ccc3c(c2)OCO3)cnc1NCc1ccccc1	1	-6	1	-13	-8	11
COc1cccc(CN(C)C(=O)c2ccc(OCC(=O)Nc3cccc(C(F)(F)F)c3)c(OC)c2)c1	29*	-29	21	-12	4	19
NS(=O)(=O)c1ccc(CNC(=O)c2ccc(NS(=O)(=O)c3cccs3)cc2)cc1	3	-1	0	7	1	-1
Cc1ccc2nc(-c3ccc(NC(=O)C(C)Sc4nncs4)cc3)sc2c1 (stereo not given)	8	-3	8	5	6	29*
COc1ccc2c(c1)C=C(CN1CCN(C3CCCC3)C(CCO)C1)CO2 (stereo not given)	5	-20	1	-20	-16	73*
